# Where two headings read alike, the source gives them in different places.
# What was measured:
# SgvP [1] = target: T1, SgvP (Streptomyces griseoviridis, UniProt R9USI6); assay: In vitro reconstitution of C–S bond formation, SgvP with CamB/CamA; type: biochemical; conditions: CamB/CamA as redox partners, relative to Fdx/Fdr
# YY64 = assay: Activity of homolog P450-RhFRed chimera YY64; type: biochemical; conditions: cell lysates, range of conditions
# [2] = Behavior toward chemical oxidants; type: physicochemical
# SgvP [3] = target: T1, SgvP; type: biochemical; conditions: Fdx/Fdr, Opt13, NADP+, TCEP, no apparent intermediates detected
# Method in brief: (§1)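 Reactions were run under standard conditions, with a control reaction lacking P450. Peaks containing m/z 496 and m/z 512 were taken as singly- and doubly-oxidized by-products.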
# FNS2 = assay: Activity of homolog P450-RhFRed chimera FNS2; type: biochemical; conditions: cell lysates, range of conditions
# SgvP-RhFRed = assay: Enzymatic reaction with SgvP-RhFRed chimera; type: biochemical, Streptomyces griseoviridis; conditions: NADP+, Opt13 for NADPH regeneration; without TCEP; LC-MS
# SgvP L337F = assay: Enzymatic reaction with SgvP mutant L337F; type: biochemical, Streptomyces griseoviridis; conditions: substrate 2; same reaction conditions as wild-type SgvP
# Method in brief: as §1
# SgvP P237T = assay: Enzymatic reaction with SgvP mutant P237T; type: biochemical, Streptomyces griseoviridis; conditions: substrate 2; same reaction conditions as wild-type SgvP
# [4] = test system: SgvP P237T with A238 mutated to threonine; assay: Enzymatic reaction with SgvP double mutant P237T, A238 to threonine; type: biochemical, Streptomyces griseoviridis; conditions: substrate 2; P237T activity partially rescued by mutating A238 to threonine
# [5] = Stability in aqueous buffer; type: physicochemical
# SgvP mutants = assay: LC-MS by-product analysis of reactions with SgvP mutants; type: biochemical, Streptomyces griseoviridis; conditions: singly- (m/z = 496) and doubly-oxidized (m/z = 512) by-products, substrate 2
# Method in brief: as §1
# [6] = Stability under air at ambient temperature; type: physicochemical; conditions: two weeks
# NK82 = assay: Activity of homolog P450-RhFRed chimera NK82; type: biochemical; conditions: cell lysates, range of conditions
# SgvP [7] = target: T1, SgvP; assay: Type I binding spectra, titration of SgvP with 2
substance,measurement,setting,value
pre-griseoviridin [compound 2],conversion to griseoviridin (1),SgvP [1],Analogous results
same,activity of homolog chimera with 2,YY64,none of the homologs exhibited any activity
same,production of 1 with chemical oxidants,[2]; mCPBA or basic H2O2,we did not observe the production of 1
same,outcome of treatment with mCPBA,"[2]; mCPBA, crude NMR, sulfinic and sulfonic acids of 2 tentatively detected by LC-MS",intractable mixture
same,outcome of treatment with basic H2O2,[2]; series of basic hydrogen peroxide conditions,"ester hydrolysis, S-oxidation, or broad degradation"
same,conversion to griseoviridin (1),SgvP [3],nearly full conversion to griseoviridin (1) in approximately three hours
same,activity of homolog chimera with 2,FNS2,none of the homologs exhibited any activity
same,product of incubation with SgvP-RhFRed,SgvP-RhFRed,yielded only disulfide
same,activity relative to wild-type enzyme,SgvP L337F,comparable – if not slightly enhanced – activity to the wild-type enzyme
same,NMR yield of griseoviridin,SgvP P237T,7%
same,NMR yield of griseoviridin,[4],25%
same,disulfide formation with TCEP,[5]; TCEP added to the reaction mixture as a reductant,disulfide formation was effectively prevented
same,product in absence of SgvP-RhFRed or in buffer and co-solvent alone,"[5]; aqueous conditions, exposure to oxygen, no TCEP, LC-MS",disulfide as the only product
same,by-products formed,SgvP mutants,several oxidized by-products had formed
same,stability: degradation,[6],"remarkably stable, with no discernable degradation even after two weeks"
same,activity of homolog chimera with 2,NK82,none of the homologs exhibited any activity
same,binding spectrum type,SgvP [7]; SgvP incubated with various concentrations of 2,characteristic type I binding spectrum
same,Kd relative to that of TleB (fold lower),SgvP [7]; SgvP–2 Kd lower than TleB Kd,2.5 fold
same,Kd relative to that of PtmO5,SgvP [7]; SgvP–2 Kd vs PtmO5 Kd,one order of magnitude higher
same,λmax after shift on binding of 2,"SgvP [7]; type I binding spectrum, λmax shifted from 421 nm",386 nm

# From PMC12239663 (Journal of the American Chemical Society, 2024)
